# MrgX1 PAM: allosterically activates human MrgX1 receptor signaling | Q96LB2 | MrgX1-HEK293, Fluo-4 calcium flux, FDSS; active compounds read high | B-score at 10 µM | hit rate 0.63% among 310,000;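 active means plate-corrected calcium response at least 3 library SD above typical, normal starting fluorescence, not activating the receptor alone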;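 further: compound read alongside a low EC10 to EC30 dose of BAM8-22 agonist; peak minus trough fluorescence over baseline measured at the second addition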
# Target sequence (Q96LB2 whole entry, looked up): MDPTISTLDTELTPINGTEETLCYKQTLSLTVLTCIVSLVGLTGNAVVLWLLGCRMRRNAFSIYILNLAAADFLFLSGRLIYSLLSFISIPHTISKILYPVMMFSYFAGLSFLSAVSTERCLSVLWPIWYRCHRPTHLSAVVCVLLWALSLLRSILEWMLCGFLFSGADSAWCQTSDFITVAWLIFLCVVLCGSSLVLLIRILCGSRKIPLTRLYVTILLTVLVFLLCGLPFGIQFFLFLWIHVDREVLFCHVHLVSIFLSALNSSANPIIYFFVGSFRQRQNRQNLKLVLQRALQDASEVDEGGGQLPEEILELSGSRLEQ
# MrgX1 ag: activates human MrgX1 receptor signaling | MrgX1-HEK293 cells, Fluo-4 calcium fluorescence, agonist mode; active compounds read high | B-score at 10 µM | hit rate 0.44% among 310,000;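 active means calcium response B-score plate-corrected fluorescence ratio at least 3 library SD, with starting fluorescence B-score inside 5 SD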
#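 Material: MrgX1-expressing HEK293 cells / Dosing: compound as first of three additions / Incubation: overnight seeding, then 1 h dark dye loading / Signal: Fluo-4 NW calcium fluorescence / Evaluation: B-scored fluorescence response ratio / Benchmarks: positive and negative control wells on each plate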
# RGS4 act: potentiators or activators of RGS4. HEK293 M3R/inducible RGS4, carbachol calcium flux Fluo4; active compounds read low. B-score at 10 µM. hit rate 0.92% among 310,000. AID 463111;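 active means B-score of the integrated calcium signal more than 4 SD below the library mean, with starting fluorescence not abnormally high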;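 further: negative B-score means reduced calcium response which marks RGS4 activation or potentiation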
#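 Material: Inducible-RGS4 HEK293 cells carrying M3 receptor; also added: carbachol at ECmax as muscarinic agonist stimulus; incubation: compound preincubation 20 min at room temperature before agonist; signal: Fluo4-AM (2 µM) calcium-flux fluorescence, kinetic read; measure: integrated calcium ratio converted to B score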
# RGS4 inh: inhibitors of human RGS4; P49798; HEK293 M3R/RGS4 inducible, Fluo-4 calcium flux; active compounds read high; triggered by carbachol at its EC20; B-score at 10 µM; hit rate 0.45% among 310,000; AID 463165;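 active means B-score, a plate-corrected calcium signal, over three deviations above library mean, with baseline fluorescence within five deviations of library mean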;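 further: RGS4 expression induced by doxycycline in cells with stable M3 receptor; B-score is computed from the integrated fluorescence ratio over baseline after carbachol; higher B-score means a larger calcium signal and so more RGS4 inhibition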
# Target sequence (P49798 whole entry, looked up): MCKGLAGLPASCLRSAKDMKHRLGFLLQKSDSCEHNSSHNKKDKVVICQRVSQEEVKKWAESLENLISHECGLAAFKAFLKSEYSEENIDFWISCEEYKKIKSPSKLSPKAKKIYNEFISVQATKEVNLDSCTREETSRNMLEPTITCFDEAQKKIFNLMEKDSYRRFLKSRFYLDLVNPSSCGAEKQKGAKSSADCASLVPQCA
# MrgX1 antagonist: human MrgX1 receptor antagonism, primary screen; Q96LB2; MRGX1-HEK293 calcium flux, Fluo-4, BAM8-22 antagonism; active compounds read low; B-score at 10 µM; hit rate 1.3% among 310,000; AID 588676;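 active means calcium-response B-score plate-corrected more than 3 library SD below zero, starting fluorescence within 5 deviations, no agonist response on first addition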;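 further: peak minus trough fluorescence over baseline after final BAM8-22 challenge near maximal dose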
# MrgX1 antag conf: reconfirmed antagonist of human MrgX1 receptor signaling | shares compounds with MrgX1 antagonist | MrgX1-HEK293, BAM8-22 calcium flux, Fluo-4; active compounds read low | remaining BAM8-22 calcium response % of control (active compounds read low), % at 10 µM | hit rate 19% among 2,300 | AID 602420;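 active means remaining agonist calcium response no higher than 100% minus 3 SD of agonist-only control wells, with starting fluorescence near control levels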;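 further: agonist BAM8-22 given at a near maximal EC90 to ECmax level; peak minus minimum fluorescence divided by baseline after agonist addition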
# HEK293 Ca flux: counter-screen for MrgX1 antagonists: effect in parental HEK293 cells; shares compounds with MrgX1 antagonist; Fluo-4 calcium fluorescence, FDSS; fluorescence ratio F(max-min)/F0 at 10 µM; hit rate 2% among 4,000; AID 624111;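 active means duplicate-averaged calcium fluorescence ratio at least three times the standard deviation of buffer wells, a nonspecific response in parental cells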
# HEK293 Ca counter: MrgX1 allosteric activator counter-screen hit in parental HEK293 cells. hit rate 0.4% among 4,000. shares compounds with MrgX1 antagonist. parental HEK293 calcium flux, Fluo-4 fluorescence ratio; active compounds read high. fluorescence ratio F(max-min)/F0 at 10 µM;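 active means calcium fluorescence ratio, averaged over duplicates, at least 3 SD of the buffer-well ratio, meaning a nonspecific response in receptor-free cells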;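 further: untransfected parental HEK293 lacking MrgX1 used as counterscreen for MrgX1 allosteric activators; fluorescence change taken during the second addition on a kinetic imager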
# HEK293 Ca cntr2: MrgX1 activator counter-screen hit in parental HEK293 cells; shares compounds with MrgX1 antagonist; Fluo-4 calcium fluorescence (FDSS); active compounds read high; hit rate 8.7% among 4,000; fluorescence ratio F(max-min)/F0 at 10 µM;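 active means calcium fluorescence ratio at least three times the spread of buffer wells, meaning a non-specific response in parental cells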
# An asterisk follows results filed as active; i = inactive; / = not tested or not shown. The list is not random: actives were taken first. Their share in the collection is about 3.5%.
SMILES,MrgX1 PAM,MrgX1 ag,RGS4 act,RGS4 inh,MrgX1 antagonist,MrgX1 antag conf,HEK293 Ca flux,HEK293 Ca counter,HEK293 Ca cntr2
C[C@H](NC(=O)c1[nH]cnc1C(=O)Nc1ccc(CNC(=O)OC(C)(C)C)cc1)C(=O)OC(C)(C)C,i,i,i,i,i,/,/,/,/
COc1ccccc1OCC(=O)Nc1ccc(S(=O)(=O)Nc2onc(C)c2C)cc1,i,i,i,i,i,/,/,/,/
Cn1cccc1C1NC(=O)c2c(sc3c2CCC(C(C)(C)C)C3)N1 (stereo not given),i,i,i,i,i,/,/,/,/
CCCCN(C(=O)CSCC(=O)Nc1ccc(C)cc1)c1c(N)n(CCCC)c(=O)[nH]c1=O,i,i,i,i,i,/,/,/,/
CC(C)(C)OC(=O)NCc1ccc(CNC(=O)c2[nH]cnc2C(=O)NCC(=O)OCc2ccccc2)cc1,i,i,i,i,i,/,/,/,/
N#Cc1ccccc1S(=O)(=O)c1ccccc1C(=O)Nc1ccccc1,i,i,i,i,i,/,/,/,/
COc1ccccc1N(C)S(=O)(=O)c1ccc(C(=O)OCC(=O)c2c[nH]c3ccccc23)cc1,i,i,i,i,i,/,/,/,/
Cc1ccc(C(=O)NCCc2nnc3ccc(NCc4ccc5c(c4)OCO5)nn23)cc1,i,i,i,i,i,/,/,/,/
Cc1ccc2oc(-c3cccc(N)c3)nc2c1,i,i,i,i,-6.24*,i,i,i,i
OC1(c2nc3ccccc3[nH]2)CCCCC1,i,i,i,i,i,/,/,/,/
CCN(CC)S(=O)(=O)c1cccc(NC(=O)CCNC(=O)NC23CC4CC(CC(C4)C2)C3)c1,i,i,i,i,i,/,/,/,/
Cc1ccc(S(=O)(=O)n2nnc3ccccc32)c(C)c1C,i,i,i,i,-4.8*,i,i,i,i
CC(C)Cc1ccc(C(C)C(=O)Nc2nccs2)cc1 (stereo not given),i,i,i,i,-4.69*,72.0%*,i,i,i
CCN1CCN(CCNC(=O)c2ccc(/C=C3\Sc4ccccc4N(Cc4ccccc4F)C3=O)cc2)CC1,i,i,-7.05*,i,-13.3*,i,i,i,i
Cc1nnc2n(c1=O)C(CS(=O)(=O)c1ccccc1)CS2 (stereo not given),i,i,i,i,i,/,/,/,/
CCCc1nnc(SCC(=O)Nc2nnc(CC)s2)n1CC1CCCO1 (stereo not given),i,i,i,i,i,/,/,/,/
COc1ccc(C(=O)N(c2ccc(OC)cc2)S(=O)(=O)c2cccs2)cc1,i,i,i,i,-4.93*,i,i,i,i
Cc1ccc(S(=O)(=O)NCC(=O)N(CCc2ccccc2)CC(=O)NCc2ccco2)cc1,/,/,i,i,/,/,/,/,/
Cc1ccn2c(CNCCn3cccn3)c(C(=O)N3CCCCCC3)nc2c1,i,i,i,i,-7.47*,i,i,i,i
CC(=O)NC1C(=O)N(CCN2CCOCC2)c2ccc(Br)cc21 (stereo not given),i,i,i,i,-9.32*,i,i,i,47.1*
Cc1cc(C(=O)NNC(=O)/C=C/c2ccccc2Cl)c(C)o1,i,i,i,i,-14.9*,i,i,i,i
CCCn1c(N)c(NCCN2CCOCC2)c(=O)[nH]c1=O,i,i,i,i,-5.88*,i,i,i,i
CC1(C)C2CCC13CS(=O)(=O)N[C@@H]3C2 (stereo not given in full),i,i,i,i,-9.4*,i,i,i,i
O=C(Nc1ccc(F)cc1F)c1cc(-c2ccco2)on1,i,i,i,i,i,/,/,/,/
CCOC(=O)C(C(=O)OCC)c1cc(Br)c2noc3c2c1C(=O)c1ccccc1-3,i,i,i,i,i,/,/,/,/
SMILES,MrgX1 PAM,MrgX1 ag,RGS4 act,RGS4 inh,MrgX1 antagonist,MrgX1 antag conf,HEK293 Ca flux,HEK293 Ca counter,HEK293 Ca cntr2
CCOc1ccc2c(c1)C(NC(C)=O)C(=O)N2CCN1CCOCC1 (stereo not given),i,i,i,i,-12.1*,i,i,i,i
COc1ccc(C(O)C(CN2CCOCC2)c2ccccc2)cc1F (stereo not given),i,i,i,i,-5.56*,i,i,i,i
CCCCNC(=O)CSc1nc(Cc2ccccc2)nc2ccccc12,i,i,i,i,i,/,/,/,/
Cc1ccccc1NS(=O)(=O)c1ccc2[nH]c(=O)[nH]c2c1,i,i,i,i,-5.6*,i,i,i,i
CC1CCC2(CC1)NC(=O)N(CC(=O)Nc1ccc(N3CCOCC3)cc1)C2=O (stereo not given),i,i,i,i,-4.68*,83.5%*,i,i,i
COc1cc(SC)ccc1C(=O)Nc1ccc2ncccc2c1,i,i,i,i,i,/,/,/,/
COCCNC(=O)c1ccc2c3n(nc2c1)-c1ccc(C)cc1CO3,i,i,i,i,i,/,/,/,/
CCOc1cccc(C(=O)N(Cc2cccc(F)c2)C2CCS(=O)(=O)C2)c1 (stereo not given),i,i,i,i,i,/,/,/,/
CC(C)(C)c1ccc(S(=O)(=O)N2CCC(c3nc4ccc(Cl)cc4[nH]3)CC2)cc1,i,i,i,i,-6.05*,i,i,i,i
CN(C)CCNc1cnn(-c2ccccc2)c(=O)c1Cl,i,i,i,i,i,/,/,/,/
CCCCCN1CC(=O)N2Cc3[nH]c4ccccc4c3C[C@H]2C1=O,i,i,i,i,-19*,i,i,i,i
COc1cc2cc(C(=O)O)[nH]c2c(OC)c1OC,i,i,i,i,-5.69*,i,i,i,i
CCOC(=O)c1sc(NC(=O)Nc2cccc(Cl)c2)cc1C,i,i,i,i,-6.08*,57.0%*,i,i,i
COc1ccc(N2CCN(c3ncnc4scc(-c5ccc(F)cc5)c34)CC2)cc1,i,i,i,i,i,/,/,/,/
COc1ccc(C2=CC(c3sccc3C)n3nnnc3N2)cc1 (stereo not given),i,i,i,i,i,/,/,/,/
CN1C(=O)/C(=C/c2ccccc2OCc2ccccc2)NC1=S,i,i,i,i,i,/,/,/,/
